Assay results: ChEMBL document CHEMBL1212764, “Antimicrobial resistance in Haemophilus influenzae respiratory tract isolates in Korea: results of a nationwide acute respiratory infections surveillance” (2010)
In brackets after ≈: the same amount, converted by molar mass.

How the values were obtained:
Assay type in all cases: functional
Haemophilus influenzae [1] = test: Antimicrobial activity against Haemophilus influenzae isolate by broth microdilution method
Procedure, shortened: (§1)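 Broth microdilution MIC in freshly prepared Haemophilus test medium per 2008 CLSI guidelines; H. influenzae ATCC 49247 and ATCC 49766 as control strains. Isolates from outpatient nasal aspirates (no prior antibiotics), cultured on blood agar with S. aureus streak and chocolate agar. PBP3 substitutions deduced from ftsI sequencing against the Rd strain; β-lactamase genes (TEM-1, ROB-1) detected by PCR.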

Haemophilus influenzae [2] = test: Antimicrobial activity against beta-lactamase-negative, ampicillin-sensitive Haemophilus influenzae by broth microdilution method; procedure, shortened: as §1
Haemophilus influenzae [3] = test: Antimicrobial activity against Beta-lactamase-positive, ampicillin-resistant Haemophilus influenzae by broth microdilution method; procedure, shortened: as §1
Haemophilus influenzae [4] = test: Antimicrobial activity against Beta-lactamase-negative, ampicillin-resistant Haemophilus influenzae by broth microdilution method; procedure, shortened: as §1
Haemophilus influenzae [5] = test: Antimicrobial activity against Beta-lactamase-positive, ampicillin-cluvulanate-resistant Haemophilus influenzae by broth microdilution method; procedure, shortened: as §1
Haemophilus influenzae [6] = test: Antimicrobial activity against Beta-lactamase-negative, ampicillin-resistant Haemophilus influenzae with Asp350Asn, Ser357Asp, Met377Ile, Ser385Thr, Arg517His substitutions in penicillin-binding protein 3 by broth microdilution method; procedure, shortened: as §1
Haemophilus influenzae [7] = test: Antimicrobial activity against Beta-lactamase-negative, ampicillin-resistant Haemophilus influenzae with Gly490Glu, Asn526Lys substitutions in penicillin-binding protein 3 by broth microdilution method; procedure, shortened: as §1
Haemophilus influenzae [8] = test: Antimicrobial activity against Beta-lactamase-negative, ampicillin-resistant Haemophilus influenzae with Asp350Asn, Met377Ile, Asn526Lys substitutions in penicillin-binding protein 3 by broth microdilution method; procedure, shortened: as §1
Haemophilus influenzae [9] = test: Antimicrobial activity against Beta-lactamase-negative, ampicillin-resistant Haemophilus influenzae with Asp350Asn, Met377Ile, Gly490Glu, Asn526Lys substitutions in penicillin-binding protein 3 by broth microdilution method; procedure, shortened: as §1
Haemophilus influenzae [10] = test: Antimicrobial activity against Beta-lactamase-negative, ampicillin-resistant Haemophilus influenzae with Ala502Val, Asn526Lys substitutions in penicillin-binding protein 3 by broth microdilution method; procedure, shortened: as §1
Haemophilus influenzae [11] = test: Antimicrobial activity against Beta-lactamase-negative, ampicillin-resistant Haemophilus influenzae with Asp350Asn, Met377Ile, Ala502Val, Asn526Lys substitutions in penicillin-binding protein 3 by broth microdilution method; procedure, shortened: as §1
Haemophilus influenzae [12] = test: Antimicrobial activity against Beta-lactamase-negative, ampicillin-resistant Haemophilus influenzae with Asp350Asn, Met377Ile, Gly490Glu, Ala502Val, Asn526Lys substitutions in penicillin-binding protein 3 by broth microdilution method; procedure, shortened: as §1
Haemophilus influenzae [13] = test: Antimicrobial activity against Beta-lactamase-negative, ampicillin-resistant Haemophilus influenzae with Ser311Pro, Ala502Thr, Asn526Lys substitutions in penicillin-binding protein 3 by broth microdilution method; procedure, shortened: as §1
Haemophilus influenzae [14] = test: Antimicrobial activity against Beta-lactamase-negative, ampicillin-resistant Haemophilus influenzae with Ile449Val, Ala502Thr, Asn526Lys substitutions in penicillin-binding protein 3 by broth microdilution method; procedure, shortened: as §1
Haemophilus influenzae [15] = test: Antimicrobial activity against Beta-lactamase-negative, ampicillin-resistant Haemophilus influenzae with Asp350Asn, Ser357Asp, Met377Ile, Ser385Thr, Ala502Thr, Asn526Lys substitutions in penicillin-binding protein 3 by broth microdilution method; procedure, shortened: as §1
Haemophilus influenzae [16] = test: Antimicrobial activity against Beta-lactamase-negative, ampicillin-resistant Haemophilus influenzae with Asp350Asn, Ser357Asp, Ser385Thr, Leu389Phe, Ala502Thr, Asn526Lys substitutions in penicillin-binding protein 3 by broth microdilution method; procedure, shortened: as §1
Haemophilus influenzae [17] = test: Antimicrobial activity against Beta-lactamase-negative, ampicillin-resistant Haemophilus influenzae with Ile449Val, Asn526Lys substitutions in penicillin-binding protein 3 by broth microdilution method; details: Haemophilus influenzae; read-out: MIC; procedure, shortened: as §1
Haemophilus influenzae [18] = test: Antimicrobial activity against Beta-lactamase-negative, ampicillin-resistant Haemophilus influenzae with Asp350Asn, Ser357Asp, Met377Ile, Ser385Thr, Leu389Phe, substitutions in penicillin-binding protein 3 by broth microdilution method; procedure, shortened: as §1
Haemophilus influenzae [19] = test: Antimicrobial activity against Beta-lactamase-negative, ampicillin-resistant Haemophilus influenzae with penicillin-binding protein 3 by broth microdilution method; procedure, shortened: as §1
Haemophilus influenzae [20] = test: Antimicrobial activity against Beta-lactamase-positive, ampicillin-cluvulanate-resistant Haemophilus influenzae with Asp350Asn, Ser357Asp, Met377Ile, Ser385Thr, Arg517His substitutions in penicillin-binding protein 3 by broth microdilution method; procedure, shortened: as §1
Haemophilus influenzae [21] = test: Antimicrobial activity against Beta-lactamase-positive, ampicillin-cluvulanate-resistant Haemophilus influenzae with Asp350Asn, Met377Ile, Asn526Lys substitutions in penicillin-binding protein 3 by broth microdilution method; procedure, shortened: as §1
Haemophilus influenzae [22] = test: Antimicrobial activity against Beta-lactamase-positive, ampicillin-cluvulanate-resistant Haemophilus influenzae with Asp350Asn, Met377Ile, Ser385Thr, Asn526Lys substitutions in penicillin-binding protein 3 by broth microdilution method; procedure, shortened: as §1
Haemophilus influenzae [23] = test: Antimicrobial activity against Beta-lactamase-positive, ampicillin-cluvulanate-resistant Haemophilus influenzae with Asp350Asn, Met377Ile, Ala502Val, Asn526Lys substitutions in penicillin-binding protein 3 by broth microdilution method; procedure, shortened: as §1
Haemophilus influenzae [24] = test: Antimicrobial activity against Beta-lactamase-positive, ampicillin-cluvulanate-resistant Haemophilus influenzae with Ala502Val, Asn526Lys substitutions in penicillin-binding protein 3 by broth microdilution method; procedure, shortened: as §1
Haemophilus influenzae [25] = test: Antimicrobial activity against Beta-lactamase-positive, ampicillin-cluvulanate-resistant Haemophilus influenzae with Asp350Asn, Met377Ile, Gly490Glu, Ala502Val, Asn526Lys substitutions in penicillin-binding protein 3 by broth microdilution method; procedure, shortened: as §1
Haemophilus influenzae [26] = test: Antimicrobial activity against Beta-lactamase-positive, ampicillin-cluvulanate-resistant Haemophilus influenzae with Ala368Thr, Ala502Thr, Asn526Lys substitutions in penicillin-binding protein 3 by broth microdilution method; procedure, shortened: as §1
Haemophilus influenzae [27] = test: Antimicrobial activity against Beta-lactamase-positive, ampicillin-cluvulanate-resistant Haemophilus influenzae with Asp350Asn, Ser357Asp, Ala437Ser, Ala502Thr, Asn526Lys substitutions in penicillin-binding protein 3 by broth microdilution method; procedure, shortened: as §1
Haemophilus influenzae [28] = test: Antimicrobial activity against Beta-lactamase-positive, ampicillin-cluvulanate-resistant Haemophilus influenzae with Asp350Asn, Ala502Thr, Asn526Lys substitutions in penicillin-binding protein 3 by broth microdilution method; procedure, shortened: as §1
Haemophilus influenzae [29] = test: Antimicrobial activity against Beta-lactamase-positive, ampicillin-cluvulanate-resistant Haemophilus influenzae with Ile449Val, Asn526Lys substitutions in penicillin-binding protein 3 by broth microdilution method; procedure, shortened: as §1
Haemophilus influenzae [30] = test: Antimicrobial activity against Beta-lactamase-positive, ampicillin-cluvulanate-resistant Haemophilus influenzae with Asp350Asn, Ala437Ser substitutions in penicillin-binding protein 3 by broth microdilution method; procedure, shortened: as §1

CO/N=C(\C(=O)N[C@@H]1C(=O)N2C(C(=O)O)=C(COC(C)=O)CS[C@H]12)c1csc(N)n1 [CEFOTAXIME] gave an MIC50 (Haemophilus influenzae [1]) of 0.063 µg/mL (≈ 0.138 µM), an MIC90 (Haemophilus influenzae [1]) of 0.125 µg/mL (≈ 0.274 µM) and an MIC50 (Haemophilus influenzae [2]) of 0.063 µg/mL (≈ 0.138 µM). For the same molecule, the MIC90 (Haemophilus influenzae [2]) was 0.25 µg/mL (≈ 0.549 µM), the MIC50 (Haemophilus influenzae [3]) was 0.063 µg/mL (≈ 0.138 µM) and the MIC90 (Haemophilus influenzae [3]) was 0.125 µg/mL (≈ 0.274 µM). The MIC50 (Haemophilus influenzae [4]) was 0.063 µg/mL (≈ 0.138 µM), the MIC90 (Haemophilus influenzae [4]) was 1 µg/mL (≈ 2.2 µM) and the MIC50 (Haemophilus influenzae [5]) was 0.063 µg/mL (≈ 0.138 µM). The MIC90 (Haemophilus influenzae [5]) was 1 µg/mL (≈ 2.2 µM), the MIC (Haemophilus influenzae [6]) was 0.25 µg/mL (≈ 0.549 µM) and the MIC (Haemophilus influenzae [7]) was 0.063 µg/mL (≈ 0.138 µM). For the same molecule, the MIC (Haemophilus influenzae [8]) was 0.063 µg/mL (≈ 0.138 µM), the MIC (Haemophilus influenzae [9]) was 0.063 µg/mL (≈ 0.138 µM) and the MIC (Haemophilus influenzae [10]) was 0.069 µg/mL (≈ 0.151 µM). The MIC (Haemophilus influenzae [11]) was 0.069 µg/mL (≈ 0.151 µM), the MIC (Haemophilus influenzae [12]) was 0.069 µg/mL (≈ 0.151 µM) and the MIC (Haemophilus influenzae [13]) was 0.194 µg/mL (≈ 0.426 µM). It also gave an MIC (Haemophilus influenzae [14]) of 0.194 µg/mL (≈ 0.426 µM), an MIC (Haemophilus influenzae [15]) of 0.194 µg/mL (≈ 0.426 µM) and an MIC (Haemophilus influenzae [16]) of 0.194 µg/mL (≈ 0.426 µM). The MIC (Haemophilus influenzae [17]) was 0.708 µg/mL (≈ 1.55 µM), the MIC (Haemophilus influenzae [18]) was 1.7 µg/mL (≈ 3.73 µM) and the MIC (Haemophilus influenzae [19]) was 0.063 µg/mL (≈ 0.138 µM). It also gave an MIC (Haemophilus influenzae [20]) of 0.188 µg/mL (≈ 0.413 µM), an MIC (Haemophilus influenzae [21]) of 0.532 µg/mL (≈ 1.17 µM) and an MIC (Haemophilus influenzae [22]) of 0.532 µg/mL (≈ 1.17 µM). For the same molecule, the MIC (Haemophilus influenzae [23]) was 0.188 µg/mL (≈ 0.413 µM), the MIC (Haemophilus influenzae [24]) was 0.188 µg/mL (≈ 0.413 µM) and the MIC (Haemophilus influenzae [25]) was 0.188 µg/mL (≈ 0.413 µM). For the same molecule, the MIC (Haemophilus influenzae [26]) was 0.079 µg/mL (≈ 0.173 µM), the MIC (Haemophilus influenzae [27]) was 0.079 µg/mL (≈ 0.173 µM) and the MIC (Haemophilus influenzae [28]) was 0.079 µg/mL (≈ 0.173 µM). The MIC (Haemophilus influenzae [29]) was 0.094 µg/mL (≈ 0.206 µM) and the MIC (Haemophilus influenzae [30]) was 0.125 µg/mL (≈ 0.274 µM).
